NPY-Y1 antag: NPY-Y1 (human) receptor antagonism; P25929; HEK293-CNG Y1 cells, membrane potential fluorescence; NPY at EC95, then isoproterenol; inhibition, % at 3.6 µM; hit rate 1% among 200,000;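 active = inhibition above the campaign mean inhibition of all tested compounds plus 3 SD, cut at about 20% in these data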;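 note: 0% = DMSO wells given NPY plus isoproterenol and 100% = isoproterenol alone without NPY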
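Benchmarks – high control isoproterenol alone, low control NPY with isoproterenol · Material – HEK293 Y1/CNG channel cell line · Times – dye 3 h, compound 60 min room temperature, stimulation 45 min · Probe or stimulus – NPY (25 nM), isoproterenol (1 µM), Ro 20-1724 (25 µM) · Evaluation – % inhibition of NPY effect · Signal – fluorescence, membrane potential probe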
PGE2 EP2 inh: inhibitors of human EP2 prostaglandin E2 receptor. P43116. C6 glioma cells expressing human EP2, cAMP TR-FRET; cells stimulated with saturating PGE2. inhibition, % at 25 µM. hit rate 0.52% among 260,000. AID 1422;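 active = percent inhibition above 40 after rounding to a whole number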;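 note: rat C6 glioma host cells with rolipram phosphodiesterase inhibitor present; the protocol text gives 20 µM as final concentration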
Target sequence (P43116 whole entry, looked up): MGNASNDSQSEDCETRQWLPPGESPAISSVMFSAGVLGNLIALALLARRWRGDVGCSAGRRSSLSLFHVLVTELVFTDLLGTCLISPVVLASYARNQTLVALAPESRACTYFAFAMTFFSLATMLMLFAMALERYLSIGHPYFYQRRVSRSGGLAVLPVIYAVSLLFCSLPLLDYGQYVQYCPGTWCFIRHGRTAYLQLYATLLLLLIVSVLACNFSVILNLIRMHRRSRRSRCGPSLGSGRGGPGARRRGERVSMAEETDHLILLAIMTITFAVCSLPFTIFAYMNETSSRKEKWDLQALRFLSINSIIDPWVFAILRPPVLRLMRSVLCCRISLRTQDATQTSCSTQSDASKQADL
NPY Y2 blocker: NPY-Y2 (human) receptor antagonism; P49146; NPY-Y2 expressing cells, antagonist mode; inhibition, % at 2.7 µM; hit rate 0.99% among 140,000; AID 793; in the data active = inhibition above about 17%;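 note: 0% = vehicle with agonist challenge and 100% = reference antagonist with challenge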
NPY-Y1 PAM-ag: human NPY-Y1 potentiation or agonism, primary screen. hit rate 0.37% among 220,000. NPY-Y1 expressing cells, potentiator/agonist activation. activation, % at 3.6 µM. P25929. AID 1304; in the data active = activation above about 33%, passing the limit was not always enough;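 note: cells stimulated with NPY at EC10 then isoproterenol at EC100; 0% = low agonist plus stimulus and 100% = saturating agonist plus stimulus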
NPY-Y2 PAM-ag: potentiators or agonists of human neuropeptide Y receptor Y2. cells expressing NPY-Y2, potentiator/agonist read-out. hit rate 0.45% among 220,000. AID 1359. P49146. activation, % at 3.6 µM; in the data active = activation above about 27%;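 note: cells stimulated with NPY near EC25 plus isoproterenol at EC100; 0% = vehicle plus submaximal agonist and 100% = vehicle plus saturating agonist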
EP2 modulator: modulators of human EP2 prostaglandin E2 receptor. P43116. EP2-expressing cells, cAMP HTRF FRET, PGE2 co-stimulation. induction, % at 25 µM. hit rate 0.83% among 260,000. AID 940;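 active = compounds whose cAMP rise, as percent of the full-agonist control response, exceeds 60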;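 note: rat C6 glioma line stably carrying human EP2 under a CMV promoter; the protocol text gives 20 µM as final concentration; 100% = response of wells given 1 µM PGE2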
* marks the source's active call; other numbers are inactive results; nt = not tested or not shown; ! = not confirmed by another sample. An excerpt weighted towards active compounds, which were near 2.8% of everything screened.

SMILES | NPY-Y1 antag | PGE2 EP2 inh | NPY Y2 blocker | NPY-Y1 PAM-ag | NPY-Y2 PAM-ag | EP2 modulator
CC(C)(C)c1nn(-c2ccccc2)c2[nH]c(=O)c(CNc3ccc4c(c3)OCCO4)cc12 | -12 | 17 | -3 | 54* | 39* | 0
CC1(C)Cc2cccc(C(=O)Nc3ccc(F)cc3F)c2O1 | nt | 4 | nt | -41 | -17 | 82*
C[C@@H]1OC(O[C@H]2[C@H](OC(=O)[C@]34CCC(C)(C)CC3C3=CCC5[C@@]6(C)CC[C@H](OC7O[C@@H](C)[C@H](O[C@@H]8OC[C@@H](O)[C@H](O)[C@H]8O)[C@@H](O)[C@H]7O)C(C)(C)C6CC[C@@]5(C)[C@]3(C)CC4O)OC[C@H](O)[C@H]2O)[C@H](O)[C@H](O)[C@H]1O[C@@H]1O[C@H](CO)[C@@H](O)[C@H](O)[C@H]1O (stereo partly drawn) | nt | 108* | nt | nt | nt | -25
COc1ccccc1NC(=O)CSc1nnc2c3c(C)c(C)sc3nc(C(C)C)n12 | nt | 15 | nt | nt | nt | 20
COc1ccc(Nc2nc3c(C)cccn3c(=O)c2C=NCc2ccccc2)cc1 | -4 | 3 | nt | 8 | 14 | 64*
O=C(NCc1ccncc1)c1cccc2ccccc12 | nt | 4 | nt | nt | nt | -28
CC(=O)NC(CSc1cc(C)nc2ccc(Br)cc12)C(=O)O (stereo not drawn) | nt | 12 | nt | -16 | -10 | 64*
C/C(=N\NC1=NCCN1)c1cn(C2=NCCN2)nc1C | nt | 49* | nt | nt | nt | 8
CCN(CC)CCCN1C(=O)C(=O)/C(=C(\O)c2ccc(C)cc2)C1c1cccs1 (stereo not drawn) | nt | 8 | nt | nt | nt | 5
O=C(CC1C(=O)N(c2ccc(Cl)cc2)C(=S)N1CCc1ccncc1)Nc1ccc(F)cc1 (stereo not drawn) | -8 | 11 | -3 | 61* | 52* | -30
Cn1c(=N)n(CC(O)c2ccco2)c2ccccc21 (stereo not drawn) | 8 | 7 | 4 | 0 | -26 | 23
Cc1ccc(N2CC(C(=O)NC3CCCC3)CC2=O)cc1 (stereo not drawn) | nt | 50* | nt | nt | nt | -30
CCOc1ccc(N2C(=O)C(=O)/C(=C(\O)c3ccc(C)cc3)C2c2ccccn2)cc1 (stereo not drawn) | nt | 11 | nt | nt | nt | -8
CCCc1ccc(Oc2cn[nH]c2-c2ccc(O)cc2O)cc1 | -7 | 13 | 1 | 34 | 33 | 10
COCC(C)NC(=O)CSc1nc(-c2ccc(F)cc2)cc(C(F)(F)F)n1 (stereo not drawn) | nt | 8 | nt | nt | nt | -98
CCOC(=O)c1oc2cccc(OCC(O)CNC(C)C)c2c1C (stereo not drawn) | -13 | nt | 2 | 111* | 105* | nt
Cc1ccc(-c2nn(C(C)(C)C)c3ncnc(NS(=O)(=O)c4ccc([N+](=O)[O-])cc4)c23)cc1 | 5 | 11 | nt | 3 | 3 | 62*
Cn1c(SCC(=O)Nc2ccc3c(c2)OCCO3)nnc1-c1cccs1 | nt | 11 | nt | nt | nt | -28
CCOc1ccccc1NC(=S)Nc1ncccc1C | 8 | 41* | 6 | -9 | -13 | 26
c1ccc(Cn2c(CNc3nc4ccccc4n3CCN3CCCCC3)nc3ccccc32)cc1 | 17 | -2 | 27* | -29 | -6 | 28
COc1ccc(Cc2ccc3[nH]c(=O)cc(C)c3c2)cc1S(=O)(=O)O | nt | 40* | nt | nt | nt | 20
Cc1occc1-c1nnc(SCC(=O)N2CCN(c3ccccc3F)CC2)n1C | 2 | 7 | 3 | 7 | -21 | 75*!
O=C(Nc1cc(Cl)cc(Cl)c1)c1ccc(Cn2c(=O)[nH]c3ccsc3c2=O)cc1 | -7 | 9 | -14 | 46* | 21 | 16
CCCNC(=S)N(Cc1cc2c(C)cc(C)cc2[nH]c1=O)C1CCCCC1 | nt | 6 | nt | nt | nt | 61*
Cc1cc(C)n(S(=O)(=O)c2cc(C(=O)O)c(Cl)cc2Cl)n1 | -2 | 12 | 0 | -15 | 3 | nt
SMILES | NPY-Y1 antag | PGE2 EP2 inh | NPY Y2 blocker | NPY-Y1 PAM-ag | NPY-Y2 PAM-ag | EP2 modulator
Cc1cc(NN)n2ncnc2n1 | nt | 7 | nt | nt | nt | 0
Cc1ccc(NC(=O)c2cccs2)cc1NC(=O)c1cc2c(C)nn(-c3ccccc3)c2s1 | nt | 13 | nt | nt | nt | 70*
COCC(=O)N(C)c1nnc(-c2cnccn2)s1 | -2 | 8 | 2 | 4 | 0 | 12
O=c1ccc2ccc(OCc3nnc(-c4ccccc4Br)o3)cc2o1 | 6 | 8 | 13 | -31 | -6 | -43
Cc1cc2ccccc2nc1SCC(=O)NC(C)(C)C | nt | 7 | nt | nt | nt | 87*
CC(C)Nc1ccc(Nc2ccnc3cc4ccccc4cc23)cc1 | nt | 12 | nt | 81* | 75* | -35
O=C(O)C/C(=C\c1ccc(N2CCOCC2)c([N+](=O)[O-])c1)c1nc2ccccc2s1 | nt | 15 | nt | 10 | -12 | -4
Cc1nn(CC(=O)NCCc2ccccc2)c(=O)c2cc3sccc3n12 | nt | nt | nt | nt | nt | -48
Cc1ccc(C)c(-c2nc(NC(=O)c3cccs3)sc2C)c1 | nt | 8 | nt | nt | nt | -14
COc1ccc(NC(=O)C2=C(C)C(=O)OC23CCC(C)CC3)cc1Cl (stereo not drawn) | -6 | 8 | -1 | 48* | 58* | -17
CN(C)Cc1cc(C(F)(F)F)ccc1C(O)(c1ccccc1)c1ccccc1 | nt | 46* | nt | nt | nt | -18
COc1ccc(C2(C(F)(F)F)NC(=O)N(C)C(=O)N2C)cc1 (stereo not drawn) | 5 | 4 | 0 | 5 | 7 | 19
S=c1[nH]nc(-c2ccccc2Cl)n1Cc1ccccc1 | -6 | 4 | nt | -13 | -14 | 29
O=c1c2c(-c3cccs3)csc2ncn1-c1ccccc1 | 0 | 6 | -2 | -6 | -8 | 15
Cc1cccc(N2CCN(C(=O)Cn3sc4nc(C)cc(C)c4c3=O)CC2C)c1 (stereo not drawn) | -2 | 121* | 3 | -3 | 9 | -10
CC(=O)Nc1ccc(CNC(=O)CN2CCOCC2)cc1 | nt | 6 | nt | nt | nt | -16
CC(C)c1nc2sc3c(=O)[nH]cnc3c2c2c1CCC2 | -2 | 6 | 3 | -8 | 4 | 54
CCOC(=O)c1cccc(NC(=O)/C=C/c2cccc([N+](=O)[O-])c2)c1 | -4 | 4 | 4 | -6 | -7 | 13
CCC(CC)C1C(C#N)=C(N)Oc2n[nH]c(-c3ccccc3)c21 (stereo not drawn) | -16 | 10 | 0 | 49* | 38* | -16
COc1ccccc1OCC(=O)Nc1ccc(-c2nnc(-c3ccco3)o2)cc1 | -1 | 5 | nt | 15 | -6 | 5
